Screens: PubChem BioAssay, several laboratories
mHtt clearance = compounds clearing mutant huntingtin protein. inhibition, % at 1.5 µM. hit rate 0.42% among 47,000. HeLa Exon1htt(103Q)mCFP, aggregate imaging; zero = plate's median compound well;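 active means inhibition of aggregate fluorescence above about 70%, also judged a hit by eye on the cell image, limit read from the data, passing the limit was not always enough; inconclusive means no rule stated for this call; inactive means not judged a hit on image review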;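 further: cells exposed to compound for three days before fixation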
D1 mod = allosteric modulators of human D1 dopamine receptor. P21728. AID 641. B-score at 10 µM. HEK293 D1, CRE-luciferase, dopamine EC30 potentiation; actives deviate in either direction. hit rate 5.9% among 58,000;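 active means luminescence count or its row- and column-corrected plate score outside the 99.7% band of the plate's sample wells, on either side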
Target sequence (P21728 whole entry, looked up): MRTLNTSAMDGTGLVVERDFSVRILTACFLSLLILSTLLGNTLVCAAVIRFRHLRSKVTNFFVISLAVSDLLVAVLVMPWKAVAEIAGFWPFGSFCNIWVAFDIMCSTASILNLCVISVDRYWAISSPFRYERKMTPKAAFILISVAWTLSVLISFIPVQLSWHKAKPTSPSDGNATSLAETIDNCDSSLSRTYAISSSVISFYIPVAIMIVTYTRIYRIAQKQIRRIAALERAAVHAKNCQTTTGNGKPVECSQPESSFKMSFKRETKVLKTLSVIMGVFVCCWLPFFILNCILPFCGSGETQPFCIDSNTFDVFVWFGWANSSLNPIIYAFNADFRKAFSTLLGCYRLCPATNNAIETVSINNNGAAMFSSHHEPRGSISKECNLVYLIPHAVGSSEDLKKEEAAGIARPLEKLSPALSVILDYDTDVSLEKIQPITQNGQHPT
M1 antagonist = blocks the rat M1 muscarinic receptor response to acetylcholine | P08482 | CHO-M1 cells, Fluo-4 calcium, ACh EC80 antagonist mode; stronger effect = lower value | B-score at 10 µM | hit rate 3.4% among 64,000;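 active means calcium fluorescence response, raw or row-and-column corrected B-score, differing from the plate sample mean either way at a set confidence level, mostly lower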
SF-1 act = SF-1 (human) activation. CHO-K1 Gal4-SF-1 LBD luciferase reporter; % increase over DMSO SF-1-specific signal. activation, % at 10 µM. Q13285. AID 522. hit rate 1.9% among 65,000;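 active means activation above the mean activation of all tested compounds plus 3 SD, cut at about 50% in these data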
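System: CHO-K1 cells with Gal4–hSF-1 LBD chimera plus Gal4-driven luciferase; quantity: 4,000 CHO-K1 cells per well; compound: one dose, 10 µM compound, 1% DMSO; times: 20 h compound treatment, 37 °C; measured by: SteadyLite luciferase luminescence; read-out: percent activation versus DMSO; benchmarks: DMSO and mock-transfected background; replicates: one test per compound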
RORa activator = activates the human nuclear receptor RORA; CHO-K1 Gal4-RORA LBD luciferase reporter, luminescence; percent increase over mock-subtracted basal signal; hit rate 1.5% among 65,000; activation, % at 10 µM; P35398; AID 560;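 active means activation above the mean of all tested compounds plus 3 SD, cut at about 49% in these data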;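 further: 0% = DMSO-treated RORA cells and 100% = added signal equal to DMSO minus mock-transfected cells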
M1 ag = M1 muscarinic receptor agonism; CHO-M1 cells, Fluo-4 calcium fluorescence, agonist mode; stronger effect = higher value; B-score at 10 µM; hit rate 3% among 64,000;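 active means fluorescence rise, raw or as B-score row- and column-corrected plate score, outside the 99.7% band of its plate's samples, either direction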
Numbers without * were called inactive; ? = inconclusive; · = no result shown. Compounds with a hit are over-represented: about 11% of the library has one in this group of screens.

SMILES	mHtt clearance	D1 mod	M1 antagonist	SF-1 act	RORa activator	M1 ag
O=C(NCc1cccs1)c1noc2c1CCCC2	·	0.11	-0.39	4	55*	-0.22
CCn1c(SCC(=O)N(C(C)C)C(C)C)nnc1-c1cc2ccccc2cc1O	16	-0.88	-2.4	1	-8	1.1
N#Cc1nc(-c2ccco2)oc1N1CCc2ccccc2C1	·	3.7	0.73	-9	-14	3.9*
Clc1ccccc1-c1nc(-c2ccccc2)n[nH]1	32	0.072	0.1	18	61*	-0.018
COc1ccc(CCNC(=O)C2CC(=O)N(C3CCCCCCC3)C2)cc1OC (configuration not stated)	-39	·	·	·	·	·
Cc1cccc(-n2ncc3c(NCc4ccccc4)ncnc32)c1	·	-0.79	-1.5	82*	78*	-0.45
CC(N=Cc1cccc(O)c1O)c1ccccc1 (configuration not stated)	·	-0.53	0.79	-18	3	2.1
CCOC(=O)c1csc(NC(=O)c2ccccc2)n1	-3	-1.9	0.58	63*	79*	0.35
COc1cccc(-c2cc(C(=O)N3CCCCCC3)no2)c1	·	-4.9*	-0.67	-3	-20	0.84
c1ccc(CCNc2ncnc3c2cnn3-c2ccccc2)cc1	·	-1.4	0	14	56*	1.2
CCOc1ccc(C(=O)CSc2nnc(N)s2)cc1	·	0.18	0.26	49	10	-0.3
O=C(NC1CCCCCC1)c1ccc(N2CCCC2=O)cc1	24	-2.9	-0.029	54*	29	0.32
Cc1ccc2c(COC(=O)C3=COCCO3)cc(=O)oc2c1	·	-4.8*	0.02	67*	38	-1.4
O=C(Nc1cccc(F)c1)NC1(C(=O)N2CCN3CCCC3C2)CCCCC1 (configuration not stated)	-53	·	·	·	·	·
O=S(=O)(Nc1ccc2c(c1)nc1n2CCOC1)c1ccc(Cl)cc1	·	-0.42	0.19	-4	-16	-0.11
CC1CCc2nc(NC(=O)c3ccco3)sc2C1 (configuration not stated)	·	-7.5*	-0.016	-64	-62	0.48
COc1ccc(Nc2ncc3c(n2)CC(c2ccccc2)CC3=O)cc1 (configuration not stated)	·	9.8*	-0.2	-26	5	-1.2
CCOC(=O)c1csc(NC(=O)CSc2nnnn2CC)n1	-46	-0.017	-0.21	2	8	0.16
Cc1ccc(Cn2nnc3c(=O)n(CC(=O)OCc4ccccc4)cnc32)cc1	·	-0.84	0.58	3	-9	0.38
O=C(CSc1nnc(-c2ccccc2)o1)OCc1ccccc1	-19	-0.19	1.4	-4	-12	-0.056
C/C(N)=C(/C#N)C(=O)COC(=O)c1cc(C)n(-c2ccc(F)cc2)c1C	30	1.8	-0.3	65*	67*	0.32
C/C(NC(=O)c1ccccc1)=C1/C(=O)CC2C1C2(C)C (configuration not stated)	·	0.037	-0.083	30	68*	-0.74
CCCCCC(=O)O[C@]1(C(C)=O)CC[C@H]2[C@@H]3CCC4=CC(=O)CC[C@]4(C)[C@H]3CC[C@@]21C	·	-0.16	-0.0079	-9	-12	-0.071
CC(C)c1cc(C(=O)Nc2sc3c(c2C#N)CCC3)no1	18	-0.43	0.092	46	76*	-0.95
CC(=O)c1cccc(NC(=O)c2cc(C(C)C)on2)c1	9	-0.3	0.5	74*	55*	-0.37
SMILES	mHtt clearance	D1 mod	M1 antagonist	SF-1 act	RORa activator	M1 ag
O=c1[nH]c2ccc(S(=O)(=O)Nc3ccc(-c4nnc5n4CCCCC5)cc3)cc2o1	·	-5*	0.73	4	17	-0.059
COc1ccc2sc(NC(=O)CC(C)C)nc2c1	-27	-0.93	-0.63	66*	23	0.24
COc1ccc(-c2nc(C#N)c(NCCc3ccccc3)o2)cc1OC	·	2.7	0.15	78*	70*	0.92
CC(NS(=O)(=O)c1ccccc1)C(N)=O (configuration not stated)	32	-0.43	0	-10	-19	0.22
CCCCN1CC(C(=O)NC2CCCCC2)CC1=O (configuration not stated)	17	-0.39	-0.61	0	1	-1.2
O=C(Nc1nncs1)C1COc2ccccc2O1 (configuration not stated)	0	-0.4	0.28	9	-12	0.34
Cn1cc(SCC(=O)Nc2ccc3c(c2)OCCO3)c2ccccc21	-80	·	·	·	·	·
O=C(c1ccccc1Cl)N1CCCC(c2nc3c(nnn3Cc3ccccc3)c(=O)[nH]2)C1 (configuration not stated)	·	1.4	-0.34	-2	0	-0.22
Nc1nc(-c2ccc3c(c2)CCCC3)cs1	·	-1.8	-0.14	37	76*	-0.37
Cc1nc2ccccn2c1/C(O)=C1\C(=O)C(=O)N(CCCN(C)C)C1c1ccc(F)cc1 (configuration not stated)	40	-0.09	-1	29	10	-0.54
CSc1nn(CCc2ccncc2)c(=S)s1	-58	-0.034	-0.32	-5	21	1.2
COc1ccc(-n2c(Cc3cccn3C)nnc2SCC(=O)Nc2ccc3c(c2)OCO3)cc1	·	0.73	-0.69	21	-7	0.14
NC1=NC2(CCCCC2)n2c(nc3ccccc32)N1	25	-4.6*	-0.02	6	-12	-1.2
O=C1CC(c2ccc(F)cc2)Cc2nc(N3CCN(c4ccccc4)CC3)ncc21 (configuration not stated)	·	-0.056	0.21	-7	-19	2.7
O=C1c2ccccc2C(Nc2ccc(S(=O)(=O)N3CCCCC3)cc2)N1Cc1ccco1 (configuration not stated)	-50	·	·	·	·	·
CCc1nnc(NC=C2C(=O)OC(C)(C)OC2=O)s1	-54	-0.41	-0.75	-5	10	-0.44
CC(NC(=O)c1cccs1)C(c1cccs1)N1CCN(Cc2ccccc2)CC1 (configuration not stated)	-44	-2.1*	-1.4	-3	-5	-0.46
COc1ccccc1NC(=O)CSc1nnc(-c2ccc(C)cc2)o1	·	·	0.15	57*	41	1.2
CC(C)n1c(SCC(=O)N2CCCc3ccccc32)nc2c1c(=O)n(C)c(=O)n2C	·	·	0.32	-5	-2	0.65
Cc1ccnc(NC(=O)Nc2cccc(F)c2)c1	·	-5.3*	-0.17	-18	-46	-1.3
Cc1ccc(CS(=O)(=O)CCC(=O)NCc2ccc3c(c2)OCO3)cc1	25	-0.11	0.29	8	-9	0.2
COC(=O)c1ccc(NC(=O)c2ccc3c(c2)OCO3)cc1	·	-0.23	-0.19	53*	46	0.16
CCOC(=O)CSC1=Nc2ccccc2C2=NC(CC(=O)NCc3ccc4c(c3)OCO4)C(=O)N12 (configuration not stated)	-27	0.38	0.82	-2	6	0.44
COC(=O)CCC(=O)N1CCc2cc(S(=O)(=O)N3CCN(c4ccccc4Cl)CC3)ccc21	·	0.9	0.99	13	-20	-0.26
Cc1cc(C(=O)OCC(=O)Nc2ncc(C(F)(F)F)cc2Cl)c(C)o1	-44	-0.49	0.8	1	-7	-0.071
Cc1nc2cc(NC(=O)NCCC3=CCCCC3)ccc2o1	-50	-0.71	0.0049	46	73*	0.25
CCOC(=O)c1[nH]c2c(c1C)C(=O)CC(c1ccc(OC)c(OC)c1)C2 (configuration not stated)	·	-0.59	-0.34	-23	-17	0.92
COc1ccc(/C=C/C2=NC(=C\N(C)C)/C(=O)O2)cc1	·	·	-0.0034	50*	23	0.0023
CCOc1cccc(OCCCOc2ccccc2)c1	16	·	·	·	·	·
Cc1nc2ccc(C(=O)N3CCN(c4ccccn4)CC3)cc2s1	25	0.67	0.1	5	-5	-0.15
